Data published in ChEMBL document CHEMBL1926569, “Novel (E)-1-(4-methyl-2-(alkylamino)thiazol-5-yl)-3-arylprop-2-en-1-ones as potent antimicrobial agents” (2011).
In brackets after ≈: the same amount, converted by molar mass.

Legend:
Candida albicans [1] = assay: Antifungal activity against Candida albicans isolated from human incubated for 72 hrs followed by serial sub-cultivation for 72 hrs by serial dilution technique; assay type: functional
How it was run: (§1)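 MFC: material from 72 h malt broth microdilution wells was serially sub-cultured into fresh broth plates and incubated a further 72 h at 28 °C. Fungicidal concentration is taken from growth after sub-culture. Duplicate, repeated three times.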

Aspergillus niger [2] = assay: Antifungal activity against Aspergillus niger ATCC 6275 after 72 hrs by serial dilution technique; assay type: functional; conditions: ATCC 6275, 72 h
How it was run: (§2)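 Modified microdilution in 96-well plates. Fungi were kept on malt agar at 4 °C. Spores were washed off in sterile 0.85% saline with 0.1% Tween 80. Compounds were dissolved at 1 mg/ml in 5% DMSO with 0.1% Tween 80 and added to malt broth with inoculum. Plates were shaken at 160 rpm for 72 h at 28 °C. Duplicate, repeated three times.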

Penicillium ochrochloron [3] = assay: Antifungal activity against Penicillium ochrochloron ATCC 9112 after 72 hrs by serial dilution technique; assay type: functional; conditions: ATCC 9112, 72 h; how it was run: as §2
Aspergillus ochraceus [4] = assay: Antifungal activity against Aspergillus ochraceus after 72 hrs by serial dilution technique
Talaromyces funiculosus [5] = assay: Antifungal activity against Penicillium funiculosum ATCC 36839 after 72 hrs by serial dilution technique; assay type: functional; conditions: ATCC 36839, 72 h; how it was run: as §2
Aspergillus flavus [6] = assay: Antifungal activity against Aspergillus flavus ATCC 9643 after 72 hrs by serial dilution technique; assay type: functional; conditions: ATCC 9643, 72 h; how it was run: as §2
Aspergillus flavus [7] = assay: Antifungal activity against Aspergillus flavus ATCC 9643 incubated for 72 hrs followed by serial sub-cultivation for 72 hrs by serial dilution technique; assay type: functional; conditions: ATCC 9643, 72 h; how it was run: as §1
Trichoderma viride [8] = assay: Antifungal activity against Trichoderma viride IAM 5061 incubated for 72 hrs followed by serial sub-cultivation for 72 hrs by serial dilution technique; assay type: functional; conditions: IAM 5061, 72 h; how it was run: as §1
Aspergillus niger [9] = assay: Antifungal activity against Aspergillus niger ATCC 6275 incubated for 72 hrs followed by serial sub-cultivation for 72 hrs by serial dilution technique; assay type: functional; conditions: ATCC 6275, 72 h; how it was run: as §1
Penicillium ochrochloron [10] = assay: Antifungal activity against Penicillium ochrochloron ATCC 9112 incubated for 72 hrs followed by serial sub-cultivation for 72 hrs by serial dilution technique; assay type: functional; conditions: ATCC 9112, 72 h; how it was run: as §1
Trichoderma viride [11] = assay: Antifungal activity against Trichoderma viride IAM 5061 after 72 hrs by serial dilution technique; assay type: functional; conditions: IAM 5061, 72 h; how it was run: as §2
Candida albicans [12] = assay: Antifungal activity against Candida albicans isolated from human after 72 hrs by serial dilution technique; assay type: functional; how it was run: as §2
Aspergillus ochraceus [13] = assay: Antifungal activity against Aspergillus ochraceus ATCC 12066 after 72 hrs by serial dilution technique; assay type: functional; conditions: ATCC 12066, 72 h; how it was run: as §2
Aspergillus fumigatus = assay: Antifungal activity against Aspergillus fumigatus isolated from human incubated for 72 hrs followed by serial sub-cultivation for 72 hrs by serial dilution technique; assay type: functional; how it was run: as §1
Talaromyces funiculosus [14] = assay: Antifungal activity against Penicillium funiculosum ATCC 36839 incubated for 72 hrs followed by serial sub-cultivation for 72 hrs by serial dilution technique; assay type: functional; conditions: ATCC 36839, 72 h; how it was run: as §1
Aspergillus ochraceus [15] = assay: Antifungal activity against Aspergillus ochraceus ATCC 12066 incubated for 72 hrs followed by serial sub-cultivation for 72 hrs by serial dilution technique; assay type: functional; conditions: ATCC 12066, 72 h; how it was run: as §1
Pseudomonas aeruginosa [16] = assay: Antibacterial activity against Pseudomonas aeruginosa ATCC 27853 incubated for 24 hrs followed by serial sub-cultivation for 24 hrs by microdilution; assay type: functional; conditions: ATCC 27853, 24 h
How it was run: (§3)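 MBC: after the 24 h LB broth microdilution (1.0 × 10⁴ CFU per well, 160 rpm), wells were serially sub-cultured into fresh broth plates and incubated a further 24 h. MBC is the lowest concentration with no visible growth, taken as 99.5% killing of the original inoculum. Duplicate, repeated three times.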

Escherichia coli [17] = assay: Antibacterial activity against Escherichia coli ATCC 35210 after 24 hrs by microdilution method; assay type: functional; conditions: ATCC 35210, 24 h
How it was run: (§4)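 Broth microdilution in 96-well plates. Bacterial suspensions were adjusted in sterile saline to 1.0 × 10⁵ CFU/ml, prepared daily and kept at 4 °C. Compound was added to LB broth with 1.0 × 10⁴ CFU per well and shaken at 160 rpm for 24 h at […] (so in the source). MIC is the lowest concentration with no visible growth under a binocular microscope. OD655 was also read. Duplicate, repeated three times.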

Staphylococcus aureus [18] = assay: Antibacterial activity against Staphylococcus aureus ATCC 6538 after 24 hrs by microdilution method; assay type: functional; conditions: ATCC 6538, 24 h; how it was run: as §4
Staphylococcus aureus [19] = assay: Antibacterial activity against Staphylococcus aureus ATCC 6538 incubated for 24 hrs followed by serial sub-cultivation for 24 hrs by microdilution method; assay type: functional; conditions: ATCC 6538, 24 h; how it was run: as §3
Micrococcus flavus [20] = assay: Antibacterial activity against Micrococcus flavus ATCC 10240 incubated for 24 hrs followed by serial sub-cultivation for 24 hrs by microdilution; assay type: functional; conditions: ATCC 10240, 24 h; how it was run: as §3
Enterococcus faecalis [21] = assay: Antibacterial activity against Enterococcus faecalis isolated from human incubated for 24 hrs followed by serial sub-cultivation for 24 hrs by microdilution; assay type: functional; how it was run: as §3
Listeria monocytogenes [22] = assay: Antibacterial activity against Listeria monocytogenes NCTC 7973 incubated for 24 hrs followed by serial sub-cultivation for 24 hrs by microdilution; assay type: functional; conditions: NCTC 7973, 24 h; how it was run: as §3
Listeria monocytogenes [23] = assay: Antibacterial activity against Listeria monocytogenes NCTC 7973 after 24 hrs by microdilution method; assay type: functional; conditions: NCTC 7973, 24 h; how it was run: as §4
Bacillus cereus [24] = assay: Antibacterial activity against clinical isolate of Bacillus cereus incubated for 24 hrs followed by serial sub-cultivation for 24 hrs by microdilution; assay type: functional; how it was run: as §3
Pseudomonas aeruginosa [25] = assay: Antibacterial activity against Pseudomonas aeruginosa ATCC 27853 after 24 hrs by microdilution method; assay type: functional; conditions: ATCC 27853, 24 h; how it was run: as §4
Salmonella typhimurium [26] = assay: Antibacterial activity against Salmonella Typhimurium ATCC 13311 incubated for 24 hrs followed by serial sub-cultivation for 24 hrs by microdilution; assay type: functional, Salmonella enterica subsp. enterica serovar Typhimurium; conditions: Salmonella enterica, ATCC 13311, 24 h; how it was run: as §3
Salmonella typhimurium [27] = assay: Antibacterial activity against Salmonella Typhimurium ATCC 13311 after 24 hrs by microdilution method; assay type: functional, Salmonella enterica subsp. enterica serovar Typhimurium; conditions: Salmonella enterica, ATCC 13311, 24 h; how it was run: as §4
Escherichia coli [28] = assay: Antibacterial activity against Escherichia coli ATCC 35210 incubated for 24 hrs followed by serial sub-cultivation for 24 hrs by microdilution; assay type: functional; conditions: ATCC 35210, 24 h; how it was run: as §3
Enterococcus faecalis [29] = assay: Antibacterial activity against Enterococcus faecalis isolated from human after 24 hrs by microdilution method; assay type: functional; how it was run: as §4
Bacillus cereus [30] = assay: Antibacterial activity against clinical isolate of Bacillus cereus after 24 hrs by microdilution method; assay type: functional; how it was run: as §4
Micrococcus flavus [31] = assay: Antibacterial activity against Micrococcus flavus ATCC 10240 after 24 hrs by microdilution method; assay type: functional; conditions: ATCC 10240, 24 h; how it was run: as §4

MIC (Escherichia coli [17]) [µM]	MIC (Staphylococcus aureus [18]) [µM]	Compound	MFC (Candida albicans [1]) [µM]	MIC (Aspergillus niger [2]) [µM]	MIC (Penicillium ochrochloron [3]) [µM]	MIC (Aspergillus ochraceus [4]) [µM]	MIC (Talaromyces funiculosus [5]) [µM]	MIC (Aspergillus flavus [6]) [µM]	MFC (Aspergillus flavus [7]) [µM]	MFC (Trichoderma viride [8]) [µM]	MFC (Aspergillus niger [9]) [µM]	MFC (Penicillium ochrochloron [10]) [µM]	MIC (Trichoderma viride [11]) [µM]	MIC (Candida albicans [12]) [µM]	MIC (Aspergillus ochraceus [13]) [µM]	MFC (Aspergillus fumigatus) [µM]	MFC (Talaromyces funiculosus [14]) [µM]	MFC (Aspergillus ochraceus [15]) [µM]	MBC (Pseudomonas aeruginosa [16]) [µM]	MBC (Staphylococcus aureus [19]) [µM]	also measured
–	–	CC(=O)N1CCN(c2ccc(OCC3COC(Cn4ccnc4)(c4ccc(Cl)cc4Cl)O3)cc2)CC1 (centres undefined) [KETOCONAZOLE]	950 (≈ 505 µg/mL)	380 (≈ 202 µg/mL)	3800 (≈ 2020 µg/mL)	380 (≈ 202 µg/mL)	380 (≈ 202 µg/mL)	2850 (≈ 1510 µg/mL)	3800 (≈ 2020 µg/mL)	5700 (≈ 3030 µg/mL)	950 (≈ 505 µg/mL)	3800 (≈ 2020 µg/mL)	4750 (≈ 2520 µg/mL)	380 (≈ 202 µg/mL)	380 (≈ 202 µg/mL)	950 (≈ 505 µg/mL)	950 (≈ 505 µg/mL)	950 (≈ 505 µg/mL)	–	–	–
–	–	c1ccc(-c2ccc(C(c3ccccc3)n3ccnc3)cc2)cc1 (centres undefined) [BIFONAZOLE]	480 (≈ 149 µg/mL)	480 (≈ 149 µg/mL)	480 (≈ 149 µg/mL)	480 (≈ 149 µg/mL)	640 (≈ 199 µg/mL)	480 (≈ 149 µg/mL)	640 (≈ 199 µg/mL)	800 (≈ 248 µg/mL)	640 (≈ 199 µg/mL)	640 (≈ 199 µg/mL)	640 (≈ 199 µg/mL)	320 (≈ 99.3 µg/mL)	480 (≈ 149 µg/mL)	640 (≈ 199 µg/mL)	800 (≈ 248 µg/mL)	800 (≈ 248 µg/mL)	–	–	–
172 (≈ 100 µg/mL)	172 (≈ 100 µg/mL)	CN[C@@H]1[C@H](O[C@H]2[C@H](O[C@H]3[C@H](O)[C@@H](O)[C@H](N=C(N)N)[C@@H](O)[C@@H]3N=C(N)N)O[C@@H](C)[C@]2(O)C=O)O[C@@H](CO)[C@H](O)[C@H]1O [STREPTOMYCIN]	–	–	–	–	–	–	–	–	–	–	–	–	–	–	–	–	344 (≈ 200 µg/mL)	344 (≈ 200 µg/mL)	MBC (Micrococcus flavus [20]): 172 µM (≈ 100 µg/mL); MBC (Enterococcus faecalis [21]): 86 µM (≈ 50 µg/mL); MBC (Listeria monocytogenes [22]): 516 µM (≈ 300 µg/mL); MIC (Listeria monocytogenes [23]): 258 µM (≈ 150 µg/mL); MBC (Bacillus cereus [24]): 86 µM (≈ 50 µg/mL); MIC (Pseudomonas aeruginosa [25]): 172 µM (≈ 100 µg/mL); MBC (Salmonella typhimurium [26]): 344 µM (≈ 200 µg/mL); MIC (Salmonella typhimurium [27]): 172 µM (≈ 100 µg/mL); MBC (Escherichia coli [28]): 344 µM (≈ 200 µg/mL); MIC (Enterococcus faecalis [29]): 43 µM (≈ 25 µg/mL); MIC (Bacillus cereus [30]): 43 µM (≈ 25 µg/mL); MIC (Micrococcus flavus [31]): 86 µM (≈ 50 µg/mL)
372 (≈ 130 µg/mL)	248 (≈ 86.7 µg/mL)	CC1(C)S[C@@H]2[C@H](NC(=O)[C@H](N)c3ccccc3)C(=O)N2[C@H]1C(=O)O [AMPICILLIN]	–	–	–	–	–	–	–	–	–	–	–	–	–	–	–	–	1240 (≈ 433 µg/mL)	372 (≈ 130 µg/mL)	MBC (Micrococcus flavus [20]): 372 µM (≈ 130 µg/mL); MBC (Enterococcus faecalis [21]): 372 µM (≈ 130 µg/mL); MBC (Listeria monocytogenes [22]): 744 µM (≈ 260 µg/mL); MIC (Listeria monocytogenes [23]): 372 µM (≈ 130 µg/mL); MBC (Bacillus cereus [24]): 372 µM (≈ 130 µg/mL); MIC (Pseudomonas aeruginosa [25]): 744 µM (≈ 260 µg/mL); MBC (Salmonella typhimurium [26]): 492 µM (≈ 172 µg/mL); MIC (Salmonella typhimurium [27]): 248 µM (≈ 86.7 µg/mL); MBC (Escherichia coli [28]): 492 µM (≈ 172 µg/mL); MIC (Enterococcus faecalis [29]): 248 µM (≈ 86.7 µg/mL); MIC (Bacillus cereus [30]): 248 µM (≈ 86.7 µg/mL); MIC (Micrococcus flavus [31]): 248 µM (≈ 86.7 µg/mL)
